From ChEMBL document CHEMBL1123369, “Synthesis and structure-activity relationships of new arylfluoronaphthyridine antibacterial agents” (1986)
Values after ≈ are worked out from the molar mass of the structure shown.

Experiments:
Format in all cases: functional
Acinetobacter sp. = assay: In vitro antibacterial activity against Acinetobacter species CMX669
Method in brief: (§1)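 Twofold agar dilution in brain-heart infusion agar, test range 200 to 0.005 µg/mL, made from a 2000 µg/mL stock. Organisms grown overnight in BHI broth at 36 °C. About 10⁴ organisms inoculated per plate, then incubated 18 h at 36 °C. MIC taken as the lowest concentration giving no visible growth.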

Staphylococcus aureus [1] = assay: In vitro antibacterial activity against Staphylococcus aureus ATCC 6538P; method in brief: as §1
Staphylococcus aureus [2] = assay: In vitro antibacterial activity against Staphylococcus aureus CMX 686B; method in brief: as §1
[3] = tested on: Staphylococcus epidermidis; assay: In vitro antibacterial activity against Staphylococcus epidermidis 3519; method in brief: as §1
Streptococcus pyogenes = assay: In vitro antibacterial activity against Streptococcus pyogenes 930; method in brief: as §1
Pseudomonas aeruginosa [4] = assay: In vitro antibacterial activity against Pseudomonas aeruginosa K799/WT; method in brief: as §1
Escherichia coli = assay: In vitro antibacterial activity against Escherichia coli Juhl; method in brief: as §1
Klebsiella aerogenes = assay: In vitro antibacterial activity against Enterobacter aerogenes ATCC 13048; method in brief: as §1
Enterococcus faecium = assay: In vitro antibacterial activity against Streptococcus faecium ATCC 8043; method in brief: as §1
Pseudomonas aeruginosa [5] = assay: In vitro antibacterial activity against Pseudomonas aeruginosa 5007; method in brief: as §1
Klebsiella pneumoniae = assay: In vitro antibacterial activity against Klebsiella pneumoniae 8045; method in brief: as §1
Mus musculus [6] = assay: In vivo antibacterial activity against systemic infection caused by Escherichia coli Juhl in mice
Method in brief: (§2)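 CF-1 female mice, about 20 g. Infected ip with 0.5 mL of an 18-h BHI culture diluted in 5% hog gastric mucin to 100× LD₅₀. LD₅₀ set by 10-fold dilutions (Reed–Muench, day 6). Compound given in water or dilute NaOH, sc or po, total dose split at 1 and 5 h post-infection. At least 3 dose levels, 10 mice each. Deaths followed 6 days. ED₅₀ from day-6 cumulative mortality by trimmed Logit, with 95% confidence limits.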

Mus musculus [7] = assay: In vivo antibacterial activity against systemic infection caused by Pseudomonas aeruginosa 5007 in mice
Mus musculus [8] = assay: In vivo dose(po) inhibiting systemic infections caused by Staphylococcus aureus NCTC 10649 in mice; method in brief: as §2
Mus musculus [9] = assay: In vivo dose(po) inhibiting systemic infections caused by Pseudomonas aeruginosa 5007 in mice; method in brief: as §2
Mus musculus [10] = assay: In vivo dose(sc) inhibiting systemic infections caused by Pseudomonas aeruginosa 5007 in mice; method in brief: as §2
Mus musculus [11] = assay: In vivo dose(po) inhibiting systemic infections caused by Escherichia coli Juhl in mice; method in brief: as §2
Mus musculus [12] = assay: In vivo dose(sc) inhibiting systemic infections caused by Staphylococcus aureus NCTC 10649 in mice; method in brief: as §2
Mus musculus [13] = assay: In vivo antibacterial activity against systemic infection caused by Staphylococcus aureus NCTC 10649 in mice
Mus musculus [14] = assay: In vivo dose(sc) inhibiting systemic infections caused by Escherichia coli Juhl in mice
Method in brief: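 Female CF-1 mice (~20 g) infected ip with 0.5 mL of 18-h BHI culture of E. coli Juhl diluted in 5% (w/v) hog gastric mucin to 100 times LD50 (LD50 from 10-fold dilutions, day-6 mortality, Reed-Muench). Compound dissolved in water (HCl salt) or dilute NaOH then water, given sc split equally at 1 and 5 h post-infection. 10 mice per dose, ≥3 doses. Deaths recorded 6 days; ED50 from day-6 cumulative mortality by trimmed Logit.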

Mus musculus [15] = assay: In vivo dose(sc) inhibiting systemic infections caused by Escherichia coli Juhl in mice.; method in brief: as §2
Mus musculus [16] = assay: In vivo dose(po) inhibiting systemic infections caused by Staphylococcus aureus NCTC 10649 in mice.; method in brief: as §2
Mus musculus [17] = assay: In vivo dose(sc) inhibiting systemic infections caused by Pseudomonas aeruginosa 5007 in mice.; method in brief: as §2
Mus musculus [18] = assay: In vivo dose(po) inhibiting systemic infections caused by Pseudomonas aeruginosa 5007 in mice.; method in brief: as §2
Mus musculus [19] = assay: In vivo dose(po) inhibiting systemic infections caused by Escherichia coli Juhl in mice.; method in brief: as §2
Mus musculus [20] = assay: In vivo dose(sc) inhibiting systemic infections caused by Staphylococcus aureus NCTC 10649 in mice.; method in brief: as §2
Mus musculus [21] = assay: In vivo antibacterial activity against systemic infection caused by Escherichia coli Juhl in mice.; method in brief: as §2
Mus musculus [22] = assay: In vivo antibacterial activity against systemic infection caused by Pseudomonas aeruginosa 5007 in mice.; method in brief: as §2
Mus musculus [23] = assay: In vivo antibacterial activity against systemic infection caused by Staphylococcus aureus NCTC 10649 in mice.; method in brief: as §2

Structure (SMILES) | MIC (Acinetobacter sp.) [µg/mL] | MIC (Staphylococcus aureus [1]) [µg/mL] | MIC (Staphylococcus aureus [2]) [µg/mL] | MIC [3] [µg/mL] | MIC (Streptococcus pyogenes) [µg/mL] | MIC (Pseudomonas aeruginosa [4]) [µg/mL] | MIC (Escherichia coli) [µg/mL] | MIC (Klebsiella aerogenes) [µg/mL] | MIC (Enterococcus faecium) [µg/mL] | MIC (Pseudomonas aeruginosa [5]) [µg/mL] | MIC (Klebsiella pneumoniae) [µg/mL] | further results
O=C(O)c1cn(-c2ccc(F)cc2)c2nc(N3CCC(O)C3)c(F)cc2c1=O (stereo not given) | 0.39 (≈ 1.01 µM) | 0.05 (≈ 0.129 µM) | 0.05 (≈ 0.129 µM) | 0.2 (≈ 0.516 µM) | 0.78 (≈ 2.01 µM) | 3.1 (≈ 8 µM) | 0.39 (≈ 1.01 µM) | 0.39 (≈ 1.01 µM) | 1.56 (≈ 4.03 µM) | 3.1 (≈ 8 µM) | 0.1 (≈ 0.258 µM) | 
CN1CCN(c2cc3c(cc2F)c(=O)c(C(=O)O)cn3-c2ccc(F)cc2)CC1.Cl [DIFLOXACIN HYDROCHLORIDE] | 0.78 | 0.2 | 0.2 | 0.39 | 1.56 | 1.56 | 0.2 | 0.78 | 1.56 | 0.78 | 0.1 | 
O=C(O)c1cn(C2CC2)c2cc(N3CCNCC3)c(F)cc2c1=O [CIPROFLOXACIN] | 1.56 (≈ 4.71 µM) | 0.2 (≈ 0.604 µM) | 0.39 (≈ 1.18 µM) | 0.39 (≈ 1.18 µM) | 0.39 (≈ 1.18 µM) | 0.1 (≈ 0.302 µM) |  | 0.05 (≈ 0.151 µM) | 0.2 (≈ 0.604 µM) | 0.1 (≈ 0.302 µM) | 0.02 (≈ 0.0604 µM) | MIC (Mus musculus [6]): 0.02 µg/mL (≈ 0.0604 µM); MIC (Mus musculus [7]): 0.1 µg/mL (≈ 0.302 µM); ED50 (Mus musculus [8]): 15.5 mg/kg; ED50 (Mus musculus [9]): 13.3 mg/kg; ED50 (Mus musculus [10]): 2.1 mg/kg; ED50 (Mus musculus [11]): 1.9 mg/kg; ED50 (Mus musculus [12]): 1.6 mg/kg; MIC (Mus musculus [13]): 0.25 µg/mL (≈ 0.754 µM); ED50 (Mus musculus [14]): 0.2 mg/kg
Cl.O=C(O)c1cn(-c2ccc(F)cc2)c2cc(N3CCNCC3)c(F)cc2c1=O [SARAFLOXACIN HYDROCHLORIDE] | 0.2 | 0.2 | 0.2 | 0.39 | 0.78 | 0.39 | 0.05 | 0.2 | 1.56 | 0.39 | 0.02 | ED50 (Mus musculus [15]): 0.6 mg/kg; ED50 (Mus musculus [16]): 6.5 mg/kg; ED50 (Mus musculus [17]): 1.6 mg/kg; ED50 (Mus musculus [18]): 21.4 mg/kg; ED50 (Mus musculus [19]): 4.3 mg/kg; ED50 (Mus musculus [20]): 1.6 mg/kg; MIC (Mus musculus [21]): 0.05 µg/mL; MIC (Mus musculus [22]): 0.39 µg/mL; MIC (Mus musculus [23]): 0.12 µg/mL
CC1CN(c2nc3c(cc2F)c(=O)c(C(=O)O)cn3-c2ccc(F)cc2)CCN1 (stereo not given) | 0.2 (≈ 0.5 µM) | 0.39 (≈ 0.974 µM) | 0.78 (≈ 1.95 µM) | 0.78 (≈ 1.95 µM) | 3.1 (≈ 7.74 µM) | 1.56 (≈ 3.9 µM) | 0.05 (≈ 0.125 µM) | 12.5 (≈ 31.2 µM) | 6.2 (≈ 15.5 µM) | 1.56 (≈ 3.9 µM) | 0.02 (≈ 0.05 µM) | 
CN1CCN(c2nc3c(cc2F)c(=O)c(C(=O)O)cn3-c2ccc(F)cc2F)CC1 | 0.39 (≈ 0.932 µM) | 0.2 (≈ 0.478 µM) | 0.2 (≈ 0.478 µM) | 0.39 (≈ 0.932 µM) | 1.56 (≈ 3.73 µM) | 3.1 (≈ 7.41 µM) | 0.39 (≈ 0.932 µM) | 0.39 (≈ 0.932 µM) | 1.56 (≈ 3.73 µM) | 3.1 (≈ 7.41 µM) | 0.39 (≈ 0.932 µM) | 
O=C(O)c1cn(-c2ccc(F)cc2F)c2nc(N3CCNCC3)c(F)cc2c1=O | 0.39 (≈ 0.965 µM) | 0.2 (≈ 0.495 µM) | 0.2 (≈ 0.495 µM) | 0.39 (≈ 0.965 µM) | 0.78 (≈ 1.93 µM) | 0.39 (≈ 0.965 µM) | 0.05 (≈ 0.124 µM) | 0.2 (≈ 0.495 µM) | 0.78 (≈ 1.93 µM) | 0.39 (≈ 0.965 µM) | 0.05 (≈ 0.124 µM) | ED50 (Mus musculus [16]): 2.4 mg/kg; ED50 (Mus musculus [17]): 4.6 mg/kg; ED50 (Mus musculus [18]): 7 mg/kg; ED50 (Mus musculus [20]): 0.6 mg/kg; MIC (Mus musculus [22]): 0.39 µg/mL (≈ 0.965 µM); MIC (Mus musculus [23]): 0.12 µg/mL (≈ 0.297 µM)
